# Published values pooled from the literature.
# Each line is one published result; the experiments were not run side by side.
# Target: Mitogen-activated protein kinase 10 (MAPK10, Homo sapiens, UniProt P53779)
Compound,read-out,mode,technique,concentration,measurement,value
c1ccc(N2CCN(Cc3nc4ccccc4[nH]3)CC2)nc1,binding,,competition with immobilised ligand,1 µM,remaining binding,100%
CCOc1cc(-c2nncn2C)ccc1Nc1ncc2cc(C)nc(NCC(C)(C)C)c2n1,enzyme activity,inhibitor,FRET,1 µM,inhibition,80%
COc1cc(-c2cc(-c3ccc(N4CCNCC4)cc3)cnc2C)cc(OC)c1OC,enzyme activity,inhibitor,,0.1 µM,inhibition,1%
Cc1c(NC(=O)c2cc(C(N)=O)nc3cc(F)ccc23)c(C(F)(F)F)nn1Cc1ccc(C(C)(C)C)cc1,cell-free assay,,competition with immobilised ligand,1 µM,remaining binding,100%
CC(C)(O)[C@H]1CC[C@H](Nc2ccc3ncc(-c4cccc(C(F)(F)F)c4)n3n2)CC1,enzyme activity,inhibitor,,1 µM,remaining activity,107%
Nc1ncnc2c1ncn2[C@@H]1O[C@H](COP(=O)(O)OP(=O)(O)OP(=O)(O)O)[C@@H](O)[C@H]1O,thermal stability,,DSF,2 µM,ΔTm,~4.6 °C
C[C@H](c1ccnc(Nc2nc3ccc(-c4cc(N(C)C)ncn4)cc3[nH]2)c1)N1CCN(C(=O)CC(F)(F)F)CC1,cell-free assay,,competition with immobilised ligand,0.1 µM,remaining binding,81%
CNC(=O)c1cc(Oc2ccc(NC(=O)Nc3ccc(Cl)c(C(F)(F)F)c3)cc2)ccn1,enzyme activity,inhibitor,,10 µM,inhibition,66%
Oc1cccc(-c2nc(N3CCOCC3)c3oc4ncccc4c3n2)c1,enzyme activity,inhibitor,,10 µM,remaining activity,101%
Cc1cnc(NC2CCOCC2)nc1-n1cnc(C(=O)NC(CN)c2cc(F)cc(Cl)c2)c1 (stereo not drawn),enzyme activity,inhibitor,radiometric,1 µM,remaining activity,55%
N#CCCc1ccc2c(c1)-c1[nH]c3ccc([N+](=O)[O-])cc3c1CC(=O)N2,cell-free assay,,,0.5 µM,remaining signal,93.3%
CC(C)(C)c1nc2c(s1)c1nc(N)ncc1c1ccc(NS(=O)(=O)c3c(F)cccc3F)c(F)c12,enzyme activity,inhibitor,radiometric,1 µM,remaining activity,70%
CS(=O)(=O)c1cc(C2(NC(=O)c3cncc4c3cnn4-c3ccc(F)cc3)CC2)ccn1,cell-free assay,,competition with immobilised ligand,1 µM,remaining binding,100%
CN1CC(Oc2cnc(C#N)cc2-c2ccn3nc(NC(=O)C4CC4)cc3c2)C1,enzyme activity,inhibitor,,1 µM,inhibition,2%
COc1cc(Nc2cnc(C#N)c(O[C@H](C)CN(C)C)n2)ncc1-c1cnn(C)c1,enzyme activity,inhibitor,radiometric,1 µM,remaining activity,113%
CC(=O)N1CCC(c2ccc(C(=O)NC3=NCCN3)cc2C(F)(F)F)CC1,cell-free assay,,competition with immobilised ligand,1 µM,remaining binding,100%
FC(F)(F)Oc1cccc(-c2cnc3ccc(-c4ccncc4)nn23)c1,enzyme activity,inhibitor,radiometric,1 µM,activity vs control,85%
CS(=O)(=O)N1CCCC(NC(=O)[C@H](CCC2CCCCC2)NC(=O)c2ccc(CNc3ncnc4c3nnn4-c3ccccc3)cc2)C1 (stereo partly drawn),cell-free assay,,competition with immobilised ligand,0.1 µM,remaining binding,100%
Cc1ccc(C(=O)NCc2ccsc2)cc1C#Cc1cn(C(C)C)c2ncnc(N)c12,enzyme activity,inhibitor,,1 µM,activity vs control,84%
COc1cc(/C=C/C(=O)CC(=O)/C=C/c2ccc(O)c(OC)c2)ccc1O,enzyme activity,inhibitor,,1 µM,activity vs control,109%
COc1cc2ncnc(Nc3ccc(Oc4ccccc4)cc3C)c2cc1OC,enzyme activity,inhibitor,,1 µM,inhibition,5%
Nc1ncnc2occ(-c3ccc(NC(=O)Nc4cc(C(F)(F)F)ccc4F)cc3)c12,cell-free assay,inhibitor,,20 µM,remaining signal,1.3%
CNC(=O)Nc1ccc2c(c1)CC[C@@]21OC(=O)N(CC(=O)N(Cc2ccc(F)cc2)[C@@H](C)C(F)(F)F)C1=O,cell-free assay,,competition with immobilised ligand,1 µM,remaining binding,73%
O=C1NC(=O)c2cc(Nc3ccc(F)cc3)c(Nc3ccc(F)cc3)cc21,cell-free assay,,,0.5 µM,remaining signal,97.3%
